Shown are actives, neighbours in structure and some others; about 4.1% of the full set was active somewhere.
KCNQ1 inh: human KCNQ1 channel inhibition | CHO-K1 KCNQ1, FluxOR thallium flux fluorescence; stronger effect = higher value | B-score at 10 µM | 1.3% of 310,000 active | AID 2642;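 active = compounds whose thallium flux B-score, printed positive for inhibition, exceeds three library SD while starting fluorescence stays within three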;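 also: channel opened by potassium depolarization with thallium stimulus after 20 min compound exposure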
KCNK9 inh: human KCNK9 channel inhibition; 1.2% of 310,000 active; B-score at 10 µM; HEK293 KCNK9, FluxOR thallium flux fluorescence; stronger effect = lower value; Q9NPC2; AID 488922;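 active = ratio B-score over 3 SD below the library mean, with starting fluorescence within 5 SD of its mean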;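 also: negative B-score means less thallium flux so channel inhibition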
hERG rescue: compounds protecting human hERG from proarrhythmic drug block; activation (rescue from dofetilide block), less the hit threshold, % at 10 µM; Q12809; 0.51% of 310,000 active; CHO-hERG, FluxOR thallium flux, dofetilide IC70 present;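 active = activation above the mean of controls blocked by dofetilide plus 5 SD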;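 also: thallium influx through hERG after potassium depolarization seen as dye fluorescence rise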
Target sequence (Q12809 whole entry, looked up): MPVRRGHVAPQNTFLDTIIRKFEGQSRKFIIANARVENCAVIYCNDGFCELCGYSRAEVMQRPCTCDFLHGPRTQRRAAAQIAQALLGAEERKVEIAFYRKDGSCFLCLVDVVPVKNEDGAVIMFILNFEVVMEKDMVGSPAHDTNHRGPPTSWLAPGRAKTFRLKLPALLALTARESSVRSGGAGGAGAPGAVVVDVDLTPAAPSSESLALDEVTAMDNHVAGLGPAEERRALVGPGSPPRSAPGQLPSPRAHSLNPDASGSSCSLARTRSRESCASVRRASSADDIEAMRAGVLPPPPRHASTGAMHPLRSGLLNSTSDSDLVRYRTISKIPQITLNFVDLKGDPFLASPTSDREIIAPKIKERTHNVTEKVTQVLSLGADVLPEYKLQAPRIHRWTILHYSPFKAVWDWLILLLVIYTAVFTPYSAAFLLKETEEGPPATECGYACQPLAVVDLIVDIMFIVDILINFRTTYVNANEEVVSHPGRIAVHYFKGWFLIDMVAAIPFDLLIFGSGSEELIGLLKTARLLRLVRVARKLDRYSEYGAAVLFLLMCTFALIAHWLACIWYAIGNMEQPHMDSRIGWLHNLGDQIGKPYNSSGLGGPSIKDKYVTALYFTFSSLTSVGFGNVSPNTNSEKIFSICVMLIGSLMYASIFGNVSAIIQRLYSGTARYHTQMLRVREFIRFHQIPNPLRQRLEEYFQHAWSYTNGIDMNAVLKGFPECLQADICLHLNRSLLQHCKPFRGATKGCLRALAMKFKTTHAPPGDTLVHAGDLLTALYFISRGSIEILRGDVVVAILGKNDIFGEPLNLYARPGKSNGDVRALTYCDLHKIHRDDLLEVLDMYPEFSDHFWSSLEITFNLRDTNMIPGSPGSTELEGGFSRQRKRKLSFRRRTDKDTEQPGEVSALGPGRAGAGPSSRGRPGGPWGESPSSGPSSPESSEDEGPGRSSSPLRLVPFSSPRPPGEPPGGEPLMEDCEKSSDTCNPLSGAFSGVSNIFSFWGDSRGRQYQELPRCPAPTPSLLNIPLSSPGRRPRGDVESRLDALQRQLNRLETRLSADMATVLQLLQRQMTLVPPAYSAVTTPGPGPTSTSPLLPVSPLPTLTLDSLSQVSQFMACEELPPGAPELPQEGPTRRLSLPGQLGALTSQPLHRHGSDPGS
KCC2 mod: modulators of human KCC2 chloride dependent transport; Q9H2X9; KCC2 cells, thallium flux FluoZin-2 fluorescence; 2.2% of 190,000 active; AID 1456; B-score of Tl+ flux slope (higher = more flux/activation; lower = inhibition) at 10 µM;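 active = thallium flux slope and its plate-corrected score both differing from the plate sample mean at a set confidence after two filtering rounds, in either direction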;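 also: slope of fluorescence scaled to starting intensity during 10 to 20 s after thallium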
KCNK3 block: human KCNK3 channel inhibition, primary screen | CHO-KCNK3 thallium flux, FluxOR fluorescence; stronger effect = lower value | B-score at 10 µM | 0.84% of 340,000 active | AID 602410;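 active = B-score under library mean minus 4 SD, starting fluorescence ratio at most library mean plus 5 SD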;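 also: more negative B-score means stronger inhibition of thallium flux through KCNK3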
KCNQ1 pot: potentiates or activates the human KCNQ1 potassium channel. B-score at 10 µM. 0.35% of 310,000 active. CHO-K1 KCNQ1, thallium flux FluxOR fluorescence; stronger effect = higher value. P51787. AID 2648;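 active = fluorescence ratio B-score, a plate-corrected score, at least three library SD, with initial intensity B-score within 5 SD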
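Medium – assay buffer, equal DMSO in all wells · Material – CHO-K1 cell line with stable KCNQ1 potassium channel expression · Signal – kinetic FluxOR thallium fluorescence, 10-s 1-Hz baseline, 110-s post-stimulus read · Compound – single concentration per compound, DMSO matched to controls · Schedule – 37 °C overnight plating, 90-min dark dye load, 20-min compound pretreatment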
KCC2 secondary: KCC2 (human) modulation, secondary assay; HEK293-KCC2, thallium flux, FluoZin2 fluorescence; stronger effect = higher value; normalised thallium flux (F/F0 slope) at 10 µM; 15% of 3,700 active; AID 1713; shares compounds with KCC2 mod;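 active = thallium flux slope above the same plate's solvent-only control mean plus 3 SD; inconclusive = the two replicate wells disagree; inactive = no significant difference from solvent-only control wells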
KCC2 bumet counter: bumetanide-insensitive thallium flux in KCC2 cells with ouabain, counter-screen; shares compounds with KCC2 mod; HEK293-KCC2 + bumetanide/ouabain, thallium flux FluoZin2; stronger effect = higher value; normalized thallium flux at 10 µM; 49% of 3,700 active;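 active = thallium entry rate above the same plate's blocked-transporter control wells by more than 3 SD; inconclusive = the two repeat wells disagree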;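 also: raw slope of fluorescence over initial fluorescence between 10 and 20 s after thallium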
KCC2 sec2: confirmation of human KCC2 transport modulators; shares compounds with KCC2 mod; HEK293-KCC2, thallium flux FluoZin2 fluorescence; actives lie on both sides; F/F0 rise rate, 10–20 s post-thallium; normalized thallium flux at 10 µM; 23% of 3,700 active; AID 1715;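 active = thallium flux slope more than 3 SD above or below the plate's solvent-only control mean, mostly below; inconclusive = the two repeat wells disagreed; inactive = no significant shift from solvent-only controls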;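 also: raw slope with 0.1% DMSO as baseline and bumetanide as block control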
HEK counter1: parental HEK flux effect, counter-screen | AID 1716 | thallium flux rate (normalised fluorescence) at 10 µM | HEK293 parental cells, thallium flux FluoZin2, ouabain; baseline-ratio fluorescence slope, 10–20 s after thallium | 46% of 3,700 active | shares compounds with KCC2 mod;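 active = thallium flux rate significantly above the same plate's solvent-only control wells, beyond their mean plus 3 SD; inconclusive = the two replicate wells gave conflicting results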
KCC2 retest ouab: confirmation of human KCC2 modulators with ouabain; shares compounds with KCC2 mod; HEK293-KCC2, thallium flux FluoZin2 fluorescence; bidirectional: low = inhibitor, high = activator; raw Tl+ flux slope (below DMSO = inhibition, above = activation) at 10 µM; 48% of 3,700 active;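 active = thallium flux slope beyond 3 SD from same-plate DMSO control mean in most replicates, usually higher, sometimes lower; inconclusive = repeat tests gave conflicting results; inactive = no significant difference from controls in most replicates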;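 also: slope of initial-normalized fluorescence between seconds 10 and 20 after thallium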
HEK counter2: parental HEK flux effect, counter-screen 2. shares compounds with KCC2 mod. AID 1718. 33% of 3,700 active. thallium flux slope at 10 µM. HEK293 parental, thallium flux FluoZin-2 fluorescence slope;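 active = thallium flux slope above the same plate's solvent-control mean plus 3 SD in both duplicate wells; inconclusive = duplicate wells that disagreed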;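 also: run without ouabain in cells lacking the KCC2 cotransporter; slope of fluorescence scaled to its starting value between 10 and 20 s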
* = called active by the depositor; i = inactive; ? = inconclusive; / = not tested or not shown.

SMILES | KCNQ1 inh | KCNK9 inh | hERG rescue | KCC2 mod | KCNK3 block | KCNQ1 pot | KCC2 secondary | KCC2 bumet counter | KCC2 sec2 | HEK counter1 | KCC2 retest ouab | HEK counter2
c1ccc(N2N=C(c3cccs3)CC2c2ccco2)cc1 (stereo not drawn) | / | / | / | 1.1 | i | / | / | / | / | / | / | /
Cc1cc(Oc2ccc(Cl)cc2)nc(-c2ccccn2)n1 | i | i | -5 | -0.39 | i | i | / | / | / | / | / | /
NC(=O)SCC(=O)Nc1ccc(Cl)c(Cl)c1 | / | / | / | / | i | / | 0.0073 | 0.013* | 0.026* | 0.01* | 0.019 | ?
CCCn1c(C2CCCN2c2nc(-c3cccc(Br)c3)cs2)nc2cc(Cl)c(Cl)cc21 (stereo not drawn) | i | i | -8 | / | i | i | / | / | / | / | / | /
Cc1ccc(S(=O)(=O)NCC(c2ccco2)N2CCc3ccccc3C2)cc1 (stereo not drawn) | i | i | -7 | / | i | i | / | / | / | / | / | /
Cc1c(C(=O)c2ccc3c(c2)OCO3)ccc2c1OCO2 | / | / | / | / | i | / | / | / | / | / | / | /
COc1ccc(-n2c(SCC(=O)N3CCN(c4ccccc4)CC3)nc3c(c2=O)SCC3)cc1 | i | i | -7 | -7.3* | i | i | 0.0056 | 0.0039 | 0.024* | ? | 0.012* | 0.01
CCn1nc(C(=O)NCc2ccco2)c(Cl)c1Cl | i | i | -6 | 0.75 | i | i | / | / | / | / | / | /
Cc1cc(C)c2nc(SCC(=O)NNC(=O)c3ccco3)c(C)cc2c1 | i | i | -8 | 4.8* | i | i | 0.016 | 0.021* | 0.033 | 0.0098* | 0.018 | 0.013*
CC1CCCN(S(=O)(=O)c2ccc(NC(=O)CCN3C(=O)c4ccccc4C3=O)cc2)C1 (stereo not drawn) | i | i | -6 | 0.023 | i | i | 0.0097 | ? | 0.033 | 0.0078 | 0.021 | 0.011
Fc1cccc(Cl)c1CSc1nnc(COc2cccc3cccnc23)o1 | i | i | -5 | -0.78 | i | i | / | / | / | / | / | /
CCN(CC)C1=CC(=[N+]2CCCC2)CC(C)(C)C1 | i | i | -10 | 0.46 | i | i | / | / | / | / | / | /
Cc1nc(N2CCN(C)CC2)c2c(C)c(C(=O)Nc3ccc(F)cc3)sc2n1 | i | i | -4 | / | i | i | / | / | / | / | / | /
CCC1CCCCN1S(=O)(=O)c1ccc(C(=O)Nc2nnc(-c3cccs3)o2)cc1 (stereo not drawn) | / | / | / | 15* | i | / | 0.014* | 0.054* | 0.029 | 0.024* | 0.045* | 0.012*
CC(=O)Nc1ccc(S(=O)(=O)Nc2c(C)nn(-c3ccccc3)c2C)cc1 | i | i | -1 | / | i | i | 0.0067 | 0.0043 | 0.03 | ? | 0.016 | 0.009
CCOC(=O)CC1C(=O)NCCN1S(=O)(=O)c1ccc(Cl)c(Cl)c1 (stereo not drawn) | i | i | -14 | -0.84 | i | i | / | / | / | / | / | /
O=C(Nc1cccc(-c2cccc(F)c2)c1)C1CCN(C2CCC2)CC1 | i | i | -14 | / | i | i | / | / | / | / | / | /
CCCCC(=O)Nc1ccc(F)c(Cl)c1 | i | i | -13 | / | i | i | / | / | / | / | / | /
O=c1c2ccccc2[nH]c(=S)n1CCc1ccccc1 | i | i | 20* | 29* | i | 17* | 0.027* | 0.072* | 0.038 | 0.11* | 0.061* | 0.055*
CCc1ccc(-c2cc(C(=O)NCc3ccccn3)c3ccccc3n2)cc1 | i | i | -16 | -0.44 | i | i | / | / | / | / | / | /
CC(C)CCn1c(O)c(N=Nc2ccccn2)c2ccccc21 | i | i | -10 | 6.9* | i | i | 0.0092 | 0.021* | 0.035 | ? | ? | 0.013
CCN(CC)CCN(C(=O)/C=C/c1cccs1)c1nc2ccc(C)cc2s1 | i | i | -23 | / | i | i | / | / | / | / | / | /
Cc1cccc(NC(=O)NCCN2CCCCC2)c1 | i | i | -10 | / | i | i | / | / | / | / | / | /
Cc1ccc(SC[C@H](CC(C)C)N2CCN(CCc3ccccc3)CCC2=O)cc1 | i | i | -21 | -4.4* | i | i | 0.0079 | 0.0053 | 0.032 | 0.0071 | 0.017* | 0.0097
COc1ccc(C(=O)N2CCN(c3ccc(F)cc3)CC2)cc1S(=O)(=O)NC1CC1 | / | / | / | / | i | / | / | / | / | / | / | /
SMILES | KCNQ1 inh | KCNK9 inh | hERG rescue | KCC2 mod | KCNK3 block | KCNQ1 pot | KCC2 secondary | KCC2 bumet counter | KCC2 sec2 | HEK counter1 | KCC2 retest ouab | HEK counter2
Cn1c(CNc2cccc(C(F)(F)F)c2)n[nH]c1=S | i | i | -3 | -4* | i | i | 0.0058 | 0.0049 | 0.025* | 0.0071 | ? | 0.01
C=CCn1cnc2scc(-c3ccc(CC)cc3)c2c1=O | i | i | -8 | -4.1* | i | i | 0.0054 | 0.004 | 0.028 | 0.0065 | 0.018 | 0.01
COc1ccc(S(=O)(=O)NCCN2CCOCC2)c2ccccc12 | i | i | -1 | / | i | i | 0.0095 | 0.0064 | 0.031 | 0.007 | 0.023 | 0.0097
O=C(COc1ccccc1)NC(=S)Nc1ccc(Br)cn1 | i | i | -6 | 85* | i | 22* | 0.0071 | 0.045* | 0.048* | 0.053* | 0.052* | 0.041*
Cc1cc2cc(CNC(=O)c3ccc(C)c([N+](=O)[O-])c3)ccc2[nH]1 | i | i | -4 | -4.2* | i | i | 0.0087 | 0.0063 | 0.029 | 0.0076 | ? | 0.01
COc1ccc(N(C(C)C(=O)N2CCC(Cc3ccccc3)CC2)S(C)(=O)=O)cc1 (stereo not drawn) | i | i | -23 | -3.6* | i | i | ? | 0.0057 | 0.035 | 0.0043 | 0.015* | 0.012
Cc1cccc(-n2c(-c3csc4ccccc34)n[nH]c2=S)c1 | i | i | -6 | 17* | i | i | 0.013* | 0.069* | 0.034 | 0.026* | 0.055* | ?
CCNc1nc(NCC)nc(N(n2cnnc2)S(=O)(=O)c2ccc(C)cc2)n1 | i | i | -5 | -0.95 | i | i | / | / | / | / | / | /
NNC(=O)Cn1c(SCc2ccccc2)nc2ccccc21 | i | i | -5 | -3.3* | i | i | 0.0074 | 0.0045 | 0.03 | 0.0074 | 0.018 | 0.0099
CNC(=O)COC(=O)c1ccc2c(c1)S(=O)(=O)c1ccccc1C2=O | i | i | -4 | / | i | i | / | / | / | / | / | /
